Published values from different studies.
Protocols differ between the studies behind these lines.
EGFR L858R/T790M: Epidermal growth factor receptor (EGFR, Homo sapiens, UniProt P00533, L858R/T790M)
EGFR: Epidermal growth factor receptor (EGFR, Homo sapiens, UniProt P00533)

SMILES | target | effect on | action | technique | measurement | value
Cc1ccc2c(-c3cc4c(CN5CCN(Cc6ccccn6)CC5)cnc(C)c4o3)cc(=O)oc2c1 | EGFR L858R/T790M | enzyme activity | inhibitor | ADP detection | IC50 | 12.4 nM
CC(C)=CCc1c(O)c(O)c2oc3c(O)ccc(O)c3c(=O)c2c1CC=C(C)C | EGFR | binding | – | SPR | Kd | 19000 nM
COC(=O)[C@]12CCC(C)(C)C[C@H]1[C@H]1C(=O)C=C3[C@@]4(C)C=C(C#N)C(=O)C(C)(C)[C@@H]4CC[C@@]3(C)[C@]1(C)CC2 | EGFR L858R/T790M | binding | – | MST | Kd | 1100 nM
COc1ccc2[nH]c(C(=O)Nc3nc(CC(=O)O)cs3)cc2c1 | EGFR | enzyme activity | inhibitor | ELISA | IC50 | 1740 nM
CCc1c(C)c2ccc(OCC(=O)NN=Cc3ccc([N+](=O)[O-])cc3)cc2oc1=O | EGFR | enzyme activity | inhibitor | ATP luminescence | IC50 | 414 nM
C=CC(=O)Nc1cc(Nc2ncc(C(=O)OC(C)C)c(-c3cn(C)c4ccccc34)n2)c(OC)cc1N(C)CCN(C)C | EGFR L858R/T790M | enzyme activity | inhibitor | – | IC50 | 0.6 nM
Cc1ncc(CN2CCc3ccccc3C2)c2cc(C(=O)c3ccc4c(c3)OCCO4)oc12 | EGFR L858R/T790M | enzyme activity | inhibitor | ADP detection | IC50 | 10.8 nM
O=C(O)Cc1csc(NC(=O)c2cc3ccccc3[nH]2)n1 | EGFR | enzyme activity | inhibitor | ELISA | IC50 | 618 nM
O=C(CCn1c(=O)ccc2ccccc21)N1CCOCC1 | EGFR | enzyme activity | inhibitor | – | IC50 | 52.7 nM
C=CC(=O)N1CC[C@@H](Oc2nc(Nc3ccc(N4CCC(N5CCN(C)CC5)CC4)cc3)c(C(N)=O)nc2CC)C1 | EGFR L858R/T790M | enzyme activity | inhibitor | – | IC50 | 1.2 nM
Cc1c(Cc2ccccc2)c(=O)oc2c(C)c(OCC(=O)NN=Cc3ccc([N+](=O)[O-])cc3)ccc12 | EGFR | enzyme activity | inhibitor | ATP luminescence | IC50 | 313 nM
Cc1ncc(CN2CCN(Cc3ccccn3)CC2)c2cc(C(=O)c3ccc4c(c3)OCCO4)oc12 | EGFR L858R/T790M | enzyme activity | inhibitor | ADP detection | IC50 | 3.23 nM
